Laboratory results as given in ChEMBL document CHEMBL1143402 (PLoS Med, 2006).

How the values were obtained:
[1] = Stability in mouse liver microsomes; type: ADME, Microsome
Method in brief: (§1)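 Liver microsomes (1 mg/ml protein) incubated with 100 µM drug, 2.5 mM NADPH and 2.5 mM NADH in 100 mM phosphate pH 7.4 with 1% DMSO. Run in duplicate, 2 h at 37 °C with shaking. Extracted with acetonitrile/ethyl acetate; analysed by HPLC and LC-ESI-MS/MS.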

[2] = Stability in monkey liver microsomes; type: ADME, Macaca mulatta, Microsome; conditions: rhesus monkey; method in brief: as §1
Salmonella typhimurium [3] = assay: Toxic mutagenic effect in Salmonella Typhimurium TA1535 in presence of rat liver microsomes after 48 hrs by bacterial reverse mutation test; type: toxicity, organism-based; conditions: salmonella enterica subsp. enterica serovar typhimurium
[4] = system: Mycobacterium tuberculosis; assay: Antimycobacterial activity against Mycobacterium tuberculosis H37Rv in human THP1 cells after 4 hrs; type: functional, organism-based; conditions: THP-1
Method in brief: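 PMA-differentiated human THP-1 macrophages infected 4 h with H37Rv, washed, then 20 µg/ml SM for 20 h to kill extracellular bacilli. Compound pulse for 4 h, washout, further 68-h culture. Lysis in 0.1% SDS, plating on 7H11 agar, colonies counted after 16 d at 37 °C; n = 3.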

Liver microsomes [5] = assay: Stability in human liver microsomes; type: ADME, Microsome; method in brief: as §1
Liver microsomes [6] = assay: Stability in rat liver microsomes; type: ADME, Microsome; method in brief: as §1
[7] = system: Mycobacterium tuberculosis; assay: Antimycobacterial activity against Mycobacterium tuberculosis Kurono infected po dosed immunocompromized BALB/c mouse assessed as reduction in viable lung bacterial count administered once daily; type: functional, organism-based
Method in brief: (§2)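 From day 1, randomised by body weight (n = 5/group) and dosed orally once daily for 10 d, 10 to 0.313 mg/kg in 2-fold steps, in 5% gum arabic. Lung homogenates plated on 7H11 agar, colonies counted after 14 d; log10 CFU.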

[8] = Stability in rabbit liver microsomes; type: ADME, Oryctolagus cuniculus, Microsome; method in brief: as §1
[9] = Stability in dog liver microsomes; type: ADME, Canis lupus familiaris, Microsome; method in brief: as §1
Salmonella typhimurium [10] = assay: Toxic mutagenic effect in Salmonella Typhimurium TA1537 in presence of rat liver microsomes after 48 hrs by bacterial reverse mutation test; type: toxicity, organism-based; conditions: salmonella enterica subsp. enterica serovar typhimurium
Salmonella typhimurium [11] = assay: Toxic mutagenic effect in Salmonella Typhimurium TA98 in presence of rat liver microsomes after 48 hrs by bacterial reverse mutation test; type: toxicity, organism-based; conditions: salmonella enterica subsp. enterica serovar typhimurium
Salmonella typhimurium [12] = assay: Toxic mutagenic effect in Salmonella Typhimurium TA100 in presence of rat liver microsomes after 48 hrs by bacterial reverse mutation test; type: toxicity, organism-based; conditions: salmonella enterica subsp. enterica serovar typhimurium
[13] = system: Mycobacterium tuberculosis; assay: Antimycobacterial activity against Mycobacterium tuberculosis Kurono infected po dosed BALB/c mouse assessed as reduction in viable lung bacterial count administered once daily; type: functional, organism-based; method in brief: as §2
CYP1A1/CYP1A2 = target: T1, CYP1A1/CYP1A2 (Homo sapiens, UniProt P04798); assay: Effect on CYP1A1/CYP1A2 in human liver assessed as 7-ethoxyresorufin O-deethylation at 100 uM relative to control; type: ADME, tissue-based; conditions: probe 7-ethoxyresorufin, read-out: Activity
T1 sequence (P04798 whole entry): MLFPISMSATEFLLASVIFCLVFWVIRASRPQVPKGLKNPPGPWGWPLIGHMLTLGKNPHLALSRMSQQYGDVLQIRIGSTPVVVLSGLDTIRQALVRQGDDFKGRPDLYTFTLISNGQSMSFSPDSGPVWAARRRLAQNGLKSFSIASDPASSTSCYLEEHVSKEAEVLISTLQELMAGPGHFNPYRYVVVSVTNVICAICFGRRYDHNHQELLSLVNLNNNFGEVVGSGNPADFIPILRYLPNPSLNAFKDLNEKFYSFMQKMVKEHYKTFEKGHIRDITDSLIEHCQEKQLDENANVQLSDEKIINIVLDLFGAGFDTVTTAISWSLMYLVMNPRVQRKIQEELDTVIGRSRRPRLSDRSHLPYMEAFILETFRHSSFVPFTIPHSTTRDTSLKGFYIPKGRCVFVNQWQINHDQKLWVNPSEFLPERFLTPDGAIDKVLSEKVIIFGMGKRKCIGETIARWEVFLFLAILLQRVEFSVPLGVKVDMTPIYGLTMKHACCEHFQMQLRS
Method in brief: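 Human liver microsomes (0.1–0.5 mg protein) in 0.1 M phosphate pH 7.4 with 0.1 mM EDTA and NADPH-generating system. […] Metabolite formation by HPLC, in triplicate; mean expressed as % of control.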

CYP2E1 = CYP2E1 (Homo sapiens, UniProt P05181); assay: Effect on CYP2E1 in human liver assessed as chlorzoxazone 6-hydroxylation at 100 uM relative to control; type: ADME, tissue-based; conditions: probe chlorzoxazone, read-out: Activity
CYP2A6 = target: T2, CYP2A6 (Homo sapiens, UniProt P11509); assay: Effect on CYP2A6 in human liver assessed as coumarin 7-hydroxylation at 100 uM relative to control; type: ADME, tissue-based; conditions: probe coumarin, read-out: Activity
T2 sequence (P11509 whole entry): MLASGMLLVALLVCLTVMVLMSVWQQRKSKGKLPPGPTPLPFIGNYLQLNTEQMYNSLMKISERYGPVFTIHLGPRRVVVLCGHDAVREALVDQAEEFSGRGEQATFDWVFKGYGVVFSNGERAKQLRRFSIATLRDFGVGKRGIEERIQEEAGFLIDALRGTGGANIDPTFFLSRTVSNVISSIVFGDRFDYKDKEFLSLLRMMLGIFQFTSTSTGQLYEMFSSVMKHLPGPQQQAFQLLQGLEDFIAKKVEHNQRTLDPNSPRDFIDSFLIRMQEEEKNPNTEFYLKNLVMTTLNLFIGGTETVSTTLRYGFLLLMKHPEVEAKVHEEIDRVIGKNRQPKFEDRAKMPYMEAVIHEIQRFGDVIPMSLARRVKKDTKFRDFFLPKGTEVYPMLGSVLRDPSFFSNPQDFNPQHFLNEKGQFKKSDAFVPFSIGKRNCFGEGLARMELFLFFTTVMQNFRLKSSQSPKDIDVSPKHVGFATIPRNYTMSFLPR

[14] = Cmax in human at 850 mg, po; type: ADME, organism-based; set-up: dose 850 mg, route oral; conditions: in vivo
[15] = AUC (0 to t) in human at 850 mg, po; type: ADME, organism-based; conditions: plasma
[16] = system: Mycobacterium tuberculosis; assay: Antimycobacterial activity against Mycobacterium tuberculosis Kurono infected ICR mouse assessed as reduction in viable lung bacterial count at 160 mg/kg, po administered once daily measured after 28 days; type: functional
Method in brief: (§3)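 ICR mice infected via caudal vein with 8.6 × 10^4 CFU M. tuberculosis Kurono; after 28 d, stratified randomisation (n = 5/group), then oral dosing once daily for 28 d in 5% gum arabic, 2-fold dose series. Lungs homogenised in water, dilutions plated on 7H11 agar, colonies counted after 14 d at 37 °C; log10 CFU.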

[17] = AUC (0 to t) in human at 300 mg, po; type: ADME, organism-based; conditions: plasma
[18] = system: Mycobacterium tuberculosis; assay: Antimycobacterial activity against Mycobacterium tuberculosis Kurono infected ICR mouse assessed as reduction in viable lung bacterial count at 5 mg/kg, po administered once daily measured after 28 days; type: functional; method in brief: as §3
[19] = Plasma concentration in Mycobacterium bovis BCG infected tuberculosis mouse model at 5 mg/kg, po after 16 hrs; type: ADME, organism-based; set-up: dose 5 mg/kg, route oral
Method in brief: (§4)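 The agent, dissolved or suspended in 5% gum arabic, was then given orally. At each time point, about 1 ml of blood was drawn from the abdominal post cava under ether into a heparinised syringe and centrifuged at 3,000 rpm, 5 °C. Plasma (0.1 ml) was mixed with 0.2 ml acetonitrile.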

[20] = Plasma concentration in Mycobacterium bovis BCG infected tuberculosis mouse model at 5 mg/kg, po after 8 hrs; type: ADME, organism-based; set-up: dose 5 mg/kg, route oral; method in brief: as §4
[21] = Plasma concentration in Mycobacterium bovis BCG infected tuberculosis mouse model at 5 mg/kg, po after 2 hrs; type: ADME, organism-based; set-up: dose 5 mg/kg, route oral; method in brief: as §4
[22] = Plasma concentration in Mycobacterium bovis BCG infected tuberculosis mouse model at 5 mg/kg, po after 4 hrs; type: ADME, organism-based; set-up: dose 5 mg/kg, route oral; method in brief: as §4
[23] = Plasma concentration in Mycobacterium bovis BCG infected tuberculosis mouse model at 5 mg/kg, po after 1 hr; type: ADME, organism-based; set-up: dose 5 mg/kg, route oral; method in brief: as §4
[24] = Plasma concentration in Mycobacterium bovis BCG infected tuberculosis mouse model at 5 mg/kg, po after 0.5 hrs; type: ADME, organism-based; set-up: dose 5 mg/kg, route oral; method in brief: as §4
[25] = system: Mycobacterium tuberculosis; assay: Antimycobacterial activity against Mycobacterium tuberculosis Kurono infected ICR mouse assessed as reduction in viable lung bacterial count at 3.5 mg/kg, po administered once daily measured after 28 days; type: functional; method in brief: as §3
[26] = system: Mycobacterium tuberculosis; assay: Antimycobacterial activity against Mycobacterium tuberculosis Kurono infected ICR mouse assessed as reduction in viable lung bacterial count at 40 mg/kg, po administered once daily measured after 28 days; type: functional; method in brief: as §3

Chain of CYP2E1 (P05181 whole entry): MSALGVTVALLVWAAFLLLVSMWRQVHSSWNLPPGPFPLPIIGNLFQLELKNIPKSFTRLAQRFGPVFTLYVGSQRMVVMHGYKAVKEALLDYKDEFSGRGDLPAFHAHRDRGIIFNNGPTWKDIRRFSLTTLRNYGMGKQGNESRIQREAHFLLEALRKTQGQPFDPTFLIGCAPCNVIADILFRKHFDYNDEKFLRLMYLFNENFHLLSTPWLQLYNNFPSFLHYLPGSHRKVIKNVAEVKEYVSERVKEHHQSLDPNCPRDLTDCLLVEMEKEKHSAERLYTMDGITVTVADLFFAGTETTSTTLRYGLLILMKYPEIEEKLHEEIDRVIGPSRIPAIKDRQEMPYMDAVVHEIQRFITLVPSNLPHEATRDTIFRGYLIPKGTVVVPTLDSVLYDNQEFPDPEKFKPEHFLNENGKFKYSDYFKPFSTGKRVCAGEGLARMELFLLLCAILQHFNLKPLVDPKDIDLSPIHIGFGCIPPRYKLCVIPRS

## C[C@]1(COc2ccc(N3CCC(Oc4ccc(OC(F)(F)F)cc4)CC3)cc2)Cn2cc([N+](=O)[O-])nc2O1
[1]
  Activity: Stable
[2]
  Activity: Stable
Salmonella typhimurium [3]
  Activity: Non-toxic
[4]
  Activity: Dose-dependent effect
Liver microsomes [5]
  Activity: Stable
Liver microsomes [6]
  Activity: Stable
[7]
  Activity: Dose-dependent effect
[8]
  Activity: Stable
[9]
  Activity: Stable
Salmonella typhimurium [10]
  Activity: Non-toxic
Salmonella typhimurium [11]
  Activity: Non-toxic
Salmonella typhimurium [12]
  Activity: Non-toxic
[13]
  Activity: Dose-dependent effect

## O=c1cc(-c2ccccc2)oc2c1ccc1ccccc12 [ALPHA-NAPHTHOFLAVONE]
CYP1A1/CYP1A2
  activity at 100 µM: 3.8%

## CCN(CC)C(=S)S [DITIOCARB]
CYP2E1
  activity at 100 µM: 55%
CYP2A6
  activity at 100 µM: 38.2%

## CC[C@@H](CO)NCCN[C@@H](CC)CO [ETHAMBUTOL]
[14]
  Cmax: 3700 ng/mL
[15]
  AUC(0-t): 13000 ng·h/mL
[16]
  Activity: 95%

## NNC(=O)c1ccncc1 [ISONIAZID]
[17]
  AUC(0-t): 22900 ng·h/mL
[18]
  Activity: 95%

## NC(=O)c1cnccn1 [PYRAZINAMIDE]
[16]
  Activity: 95%

## CO[C@H]1/C=C/O[C@@]2(C)Oc3c(C)c(O)c4c(O)c(c(/C=N/N5CCN(C)CC5)c(O)c4c3C2=O)NC(=O)/C(C)=C\C=C\[C@H](C)[C@H](O)[C@@H](C)[C@@H](O)[C@@H](C)[C@H](OC(C)=O)[C@@H]1C [RIFAMPIN]
[19]
  concentration at 16 h: 660 ng/mL
[20]
  concentration at 8 h: 3180 ng/mL
[21]
  concentration at 2 h: 4520 ng/mL
[22]
  concentration at 4 h: 3820 ng/mL
[23]
  concentration at 1 h: 4490 ng/mL
[24]
  concentration at 0.5 h: 3330 ng/mL
[25]
  Activity: 95%

## CN[C@@H]1[C@H](O[C@H]2[C@H](O[C@H]3[C@H](O)[C@@H](O)[C@H](N=C(N)N)[C@@H](O)[C@@H]3N=C(N)N)O[C@@H](C)[C@]2(O)C=O)O[C@@H](CO)[C@H](O)[C@H]1O [STREPTOMYCIN]
[26]
  Activity: 95%
